Measurements collected from several papers.
Compare with care: the assays were run in different laboratories.
FGFR2: Fibroblast growth factor receptor 2 (FGFR2, Homo sapiens, UniProt P21802)
FGFR2 N549H: Fibroblast growth factor receptor 2 (FGFR2, Homo sapiens, UniProt P21802, N549H)

The remaining binding of `CCc1ccccc1C(=O)Nc1n[nH]c2c(C)c(F)c(C3C(C#N)=C(C)N(C)C(C)=C3C#N)cc12` is reported as 83% (FGFR2; cell-free assay, competition with immobilised ligand; 1 µM).
`Cc1cnc(NC2CCOCC2)nc1-n1cnc(C(=O)NC(CN)c2cc(F)cc(Cl)c2)c1` (centres unmarked) gave a remaining activity of 99% (FGFR2 N549H; enzyme activity, inhibitor, radiometric; 1 µM).
For `C[C@@H]1CN(c2cc(-c3n[nH]c4ccc(OC5(C)CC5)cc34)ncn2)C[C@H](C)O1`, the remaining binding was 96% (FGFR2; cell-free assay, competition with immobilised ligand; 0.1 µM).
For `Cc1ccc(Nc2nccc(N(C)c3ccc4c(C)n(C)nc4c3)n2)cc1S(N)(=O)=O`, the inhibition was 92% (FGFR2; enzyme activity, inhibitor; 0.3 µM).
`Cc1ccc(NC(=O)c2ccc(CN3CCN(C)CC3)cc2)cc1Nc1nc(-c2cccnc2)cs1` gave a remaining signal of 100% (FGFR2; cell-free assay; 0.5 µM).
The remaining activity of `Cc1sc(C(=O)NC2COC2)cc1-n1cc(NC(=O)Nc2c(F)cccc2Cl)cn1` is reported as 105% (FGFR2; enzyme activity, inhibitor; 10 µM).
`CC(C)(O)[C@H]1CC[C@H](Nc2ccc3ncc(-c4cccc(C(F)(F)F)c4)n3n2)CC1` gave a remaining activity of 98.3% (FGFR2; enzyme activity, inhibitor; 1 µM).
`O=C1Nc2ccc(Cl)cc2C1=Cc1cc(Cl)c(O)c(Cl)c1` gave a remaining signal of 92% (FGFR2; cell-free assay; 0.5 µM).
The activity vs control of `Cc1cc(NC(=O)c2cccc3cc(-c4cccc5[nH]nc(N)c45)ccc23)ccc1F` is reported as 33% (FGFR2 N549H; enzyme activity, inhibitor; 0.1 µM).
`CN(C)C1CCN(CC#Cc2nn(C3CCCC3)c3nc(NCc4ccccc4)ncc23)C1` (centres unmarked) gave an inhibition of 0% (FGFR2; enzyme activity, inhibitor, FRET; 0.1 µM).
With `C[C@@]1(Cc2ccc(C#N)cc2)C(=O)N(c2cc(Cl)cc(Cl)c2)c2ncc(C(=O)NC3(c4nc(C5CCC5)no4)CC3)n21` the remaining binding was 100% (FGFR2; cell-free assay, competition with immobilised ligand; 1 µM).
The remaining activity of `CC(C)(C)c1nc2c(s1)c1nc(N)ncc1c1ccc(NS(=O)(=O)c3c(F)cccc3F)c(F)c12` is reported as 91% (FGFR2; enzyme activity, inhibitor, radiometric; 1 µM).
The remaining signal of `N#CCCc1ccc2c(c1)-c1[nH]c3ccc([N+](=O)[O-])cc3c1CC(=O)N2` is reported as 93.2% (FGFR2; cell-free assay; 0.5 µM).
`COc1cc(-c2cn(C3CCc4c(F)cccc4N(CC(F)(F)F)C3=O)nn2)ccc1-n1cnc(C)c1` (centres unmarked) gave a remaining binding of 100% (FGFR2; cell-free assay, competition with immobilised ligand; 1 µM).
`CNC(=O)c1cc(Oc2ccc(NC(=O)Nc3ccc(Cl)c(C(F)(F)F)c3)cc2)ccn1` gave an inhibition of 98% (FGFR2; enzyme activity, inhibitor; 10 µM).
For `COc1cc2c(Nc3ccc(Br)cc3F)ncnc2cc1OCC1CCN(C)CC1`, the remaining signal was 38.4% (FGFR2; cell-free assay; 0.5 µM).
`C[C@H](c1ccnc(Nc2nc3ccc(-c4cc(N(C)C)ncn4)cc3[nH]2)c1)N1CCN(C(=O)CC(F)(F)F)CC1` gave a remaining binding of 100% (FGFR2; cell-free assay, competition with immobilised ligand; 0.1 µM).
With `CCN(CC)CCNC(=O)c1c(C)[nH]c(/C=C2\C(=O)Nc3ccc(F)cc32)c1C` the inhibition was 94% (FGFR2; enzyme activity, inhibitor; 10 µM).
`CC/C(=N\NC(=O)NCc1cccc(O)c1)c1ccc(O)c(C)c1O` gave an inhibition of -2.7% (Fibroblast growth factor receptor 2 (FGFR2, Homo sapiens, UniProt P21802, V564I); enzyme activity, inhibitor; 0.1 µM).
For `O=C(NCCCC1CCCCC1)c1ccc(CNC(=O)c2cnn(-c3ccccc3)c2C(F)(F)F)cc1`, the remaining binding was 100% (FGFR2; cell-free assay, competition with immobilised ligand; 0.1 µM).
The remaining signal of `Cc1ccc(NC(=O)c2ccc(C)c(C(F)(F)F)c2)cc1C#Cc1nn(C2CCC(O)CC2)c2ncnc(N)c12` (centres unmarked) is reported as 0% (FGFR2; cell-free assay; 10 µM).
For `Nc1nc(Nc2ccc(S(N)(=O)=O)cc2)nn1C(=O)c1c(F)cccc1F`, the remaining signal was 79.7% (FGFR2; cell-free assay; 0.5 µM).
With `CN(C)CC#Cc1ccc(OCCCc2sc(N3CCc4cccc(C(=O)Nc5nc6ccccc6s5)c4C3)nc2C(=O)O)c(F)c1` the remaining binding was 98% (FGFR2; cell-free assay, competition with immobilised ligand; 1 µM).
With `Cc1ccc(C(=O)NCc2ccsc2)cc1C#Cc1cn(C(C)C)c2ncnc(N)c12` the activity vs control was 55% (FGFR2; enzyme activity, inhibitor; 1 µM).
For `Cc1noc([C@H]2C[C@@H](c3ccc(C(F)(F)F)cc3)CN(C(=O)N3CCS(=O)(=O)C3)C2)n1`, the remaining binding was 85% (FGFR2; cell-free assay, competition with immobilised ligand; 1 µM).
`CCCOc1ccc(OC)c(F)c1C(=O)c1ccc(C(=O)N[C@@H]2CNC[C@H]2NC(=O)c2ccc3[nH]ncc3c2)cc1` has a remaining activity of 69% (FGFR2 N549H; enzyme activity, inhibitor; 10 µM).
